From ChEMBL document CHEMBL3526018, “Metabolites of PPI-2458, a selective, irreversible inhibitor of methionine aminopeptidase-2: structure determination and in vivo activity” (Drug Metab Dispos, 2013) come the findings set out here.

The structures appear in SMILES notation. The source made the active and inactive calls. No cut-off for these calls is given here.

Series [1] deals with Cytochrome P450 3A4 (Homo sapiens, UniProt P08684). Put plainly: Inhibition of CYP3A4 activity in human liver microsomes using midazolam as a substrate by LC/MS analysis. In kind it is ADME. A general note: Microsomes from liver hold many membrane-bound enzymes, among them those of drug oxidation.
Series [2] deals with Methionine aminopeptidase 2 (Homo sapiens) (UniProt P50579). Briefly: Inhibition of human MetAP2 assessed as remaining enzyme activity after 8 hrs. Further details: concentration or dose not given beside the values. An outline of the steps: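 The hMetAP2 assay follows the fraction of active enzyme remaining during an 8 h incubation with inhibitor, relative to an enzyme-only control.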

A short description of series [3]: Tmax in non-Hodgkin lymphoma patient at 15 mg, po alternate days for 21 days. In kind it is ADME, organism-based. The note with it: human, in vivo. An outline of the steps:
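Non-Hodgkin lymphoma patients given oral capsules every other day for 21 days. Plasma sampled predose and at 15, 30 min and 1, 2, 3, 4, 6, 8, 24, 48 h after the first dose. Protein precipitated, extract reconstituted, parent and metabolites quantified by validated LC-MS/MS. CL/F and Vss/F derived from the administered dose.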

A short description of series [4]: AUC (0 to t hrs) in non-Hodgkin lymphoma patient at 15 mg, po alternate days for 21 days. The note with it: human, in vivo. In kind it is ADME, organism-based. An outline of the steps: (§1)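 Oral PPI-2458 given every other day to lymphoma patients. Plasma sampled pre-dose and at 15 min, 30 min, 1, 2, 3, 4, 6, 8, 24 and 48 h after the first dose. Parent and metabolites were measured by LC-MS/MS after protein precipitation, evaporation and reconstitution. CL/F was computed only for parent and summed analytes. For metabolites, t1/2 is an apparent first-phase value.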

Series [5] in a line: AUC (0 to infinity) in non-Hodgkin lymphoma patient at 15 mg, po alternate days for 21 days. In kind it is ADME, organism-based. Further details: dose 15 mg, route oral, time infinity. The conditions noted are these: human, in vivo. An outline of the steps: as §1
Series [6] can be described thus: Apparent oral clearance in non-Hodgkin lymphoma patient at 15 mg, po alternate days for 21 days. In kind it is ADME, organism-based. The note with it: human, in vivo. An outline of the steps:
as §1

The subject of series [7] is Liver microsome. Put plainly: Metabolic stability in human liver microsomes assessed as retention time of ((3R,4S,5S,6R)-4-((2R,3R)-3-(((S)-3,3-dimethyloxiran-2-yl)methyl)-2-methyloxiran-2-yl)-5-methoxy-1-oxaspiro[2.5]octan-6-yl ((R)-1-amino-3-methyl-1-oxobutan-2-yl)carbamate) at 5 mM by LC/MS analysis. In kind it is ADME. The note with it: 5000 µM.
Series [8] relates to Liver microsome. Put plainly: Metabolic stability in human liver microsomes assessed as retention time of ((3R,4S,5S,6R)-4-((2R,3R)-3-((E)-4-hydroxy-3-methylbut-2-en-1-yl)-2-methyloxiran-2-yl)-5-methoxy-1-oxaspiro[2.5]octan-6-yl((R)-1-amino-3-methyl-1-oxobutan-2-yl)carbamate) at 5 mM by LC/MS analysis. The conditions noted are these: 5000 µM. In kind it is ADME. An outline of the steps: (§2)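 Liver microsomes (pooled male/female) in 100 mM KPO4 pH 7.4 with PPI-2458 (5 mM stock), pre-incubated 5 min at 37°C, then 10 mM NADPH added; 20 min at 37°C with shaking. Time-zero and no-NADPH controls. Quenched with CH3CN; supernatant dried and redissolved in water. Analysed by LC-MS, ESI+ full scan 300–800 amu, C18 column, 10→50% B gradient.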

Series [9] has as its system Rattus norvegicus. Put plainly: Inhibition of MetAP2 level in Sprague-Dawley rat liver assessed as free enzyme level at 0.3 mg/kg, po by ELISA. In kind it is functional, organism-based. Further details: dose 0.3 mg/kg. An outline of the steps: (§3)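 Male Sprague-Dawley rats (200-225 g, n=3 per group) were dosed once IV at 0.3 mg/kg or PO at 0.3 or 3.0 mg/kg, in 11% HPCD in water. Blood, liver, lung, thymus and pooled non-mesenteric lymph nodes were taken at ~24 h and lysed or homogenized with NP-40. Free MetAP2 was measured by ELISA and expressed as % of vehicle.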
For orientation: In an ELISA, binding on a coated surface is turned into a signal by an enzyme label.

Series [10] deals with Rattus norvegicus. Put plainly: Inhibition of MetAP2 level in Sprague-Dawley rat lung assessed as free enzyme level at 3 mg/kg, po by ELISA. In kind it is functional, organism-based. Details: dose 3 mg/kg. An outline of the steps:
as §3

Series [11] has as its system Liver. Briefly: Metabolic stability in mouse liver microsomes assessed as retention time of ((3R,4S,5S,6R)-4-((2R,3R)-3-((E)-4-hydroxy-3-methylbut-2-en-1-yl)-2-methyloxiran-2-yl)-5-methoxy-1-oxaspiro[2.5]octan-6-yl((R)-1-amino-3-methyl-1-oxobutan-2-yl)carbamate) at 5 mM by LC/MS analysis. In kind it is ADME. The conditions noted are these: 5000 µM. An outline of the steps:
as §2

For series [12], the system named is Liver microsome. Put plainly: Metabolic stability in rat liver microsomes assessed as retention time of ((3R,4S,5S,6R)-4-((2R,3R)-3-((E)-4-hydroxy-3-methylbut-2-en-1-yl)-2-methyloxiran-2-yl)-5-methoxy-1-oxaspiro[2.5]octan-6-yl((R)-1-amino-3-methyl-1-oxobutan-2-yl)carbamate) at 5 mM by LC/MS analysis. The conditions noted are these: 5000 µM. In kind it is ADME. An outline of the steps:
as §2

In series [13] the test system is CYP3A5 (Homo sapiens). Put plainly: Activity of human recombinant CYP3A5 assessed as ((3R,4S,5S,6R)-5-methoxy-4-((2R,3R)-2-methyl-3-(3-methylbut-2-en-1-yl)oxiran-2-yl)-1-oxaspiro[2.5]octan-6-yl ((R)-1-amino-3-hydroxy-3-methyl-1-oxobutan-2-yl)carbamate) formation. The note with it: recombinant enzyme.
Series [14] has as its system CYP3A4 (Homo sapiens). Briefly: Activity of human recombinant CYP3A4 assessed as ((3R,4S,5S,6R)-4-((2R,3R)-3-((E)-4-hydroxy-3-methylbut-2-en-1-yl)-2-methyloxiran-2-yl)-5-methoxy-1-oxaspiro[2.5]octan-6-yl((R)-1-amino-3-methyl-1-oxobutan-2-yl)carbamate) formation. The conditions noted are these: recombinant enzyme.
The test system of series [15] is CYP3A4 (Homo sapiens). Put plainly: Activity of human recombinant CYP3A4 assessed as ((3R,4S,5S,6R)-4-((2R,3R)-3-(((R)-3,3-dimethyloxiran-2-yl)methyl)-2-methyloxiran-2-yl)-5-methoxy-1-oxaspiro[2.5]octan-6-yl ((R)-1-amino-3-methyl-1-oxobutan-2-yl)carbamate) formation. The note with it: recombinant enzyme.
Series [16] relates to CYP3A5 (Homo sapiens). Put plainly: Activity of human recombinant CYP3A5 assessed as ((3R,4S,5S,6R)-4-((2R,3R)-3-(((S)-3,3-dimethyloxiran-2-yl)methyl)-2-methyloxiran-2-yl)-5-methoxy-1-oxaspiro[2.5]octan-6-yl ((R)-1-amino-3-methyl-1-oxobutan-2-yl)carbamate) formation. The note with it: recombinant enzyme.
For series [17], the system named is CYP3A4 (Homo sapiens). Briefly: Ratio of Vmax to Km for human recombinant CYP3A4 assessed as ((3R,4S,5S,6R)-4-((2R,3R)-3-((E)-4-hydroxy-3-methylbut-2-en-1-yl)-2-methyloxiran-2-yl)-5-methoxy-1-oxaspiro[2.5]octan-6-yl((R)-1-amino-3-methyl-1-oxobutan-2-yl)carbamate) formation. The conditions noted are these: recombinant enzyme.
Series [18] relates to CYP3A5 (Homo sapiens). Briefly: Activity of human recombinant CYP3A5 assessed as ((3R,4S,5S,6R)-4-((2R,3R)-3-((E)-4-hydroxy-3-methylbut-2-en-1-yl)-2-methyloxiran-2-yl)-5-methoxy-1-oxaspiro[2.5]octan-6-yl((R)-1-amino-3-methyl-1-oxobutan-2-yl)carbamate) formation per pmol of enzyme.
The subject of series [19] is CYP3A4 (Homo sapiens). Briefly: Activity of human recombinant CYP3A4 assessed as ((3R,4S,5S,6R)-4-((2R,3R)-3-(((S)-3,3-dimethyloxiran-2-yl)methyl)-2-methyloxiran-2-yl)-5-methoxy-1-oxaspiro[2.5]octan-6-yl ((R)-1-amino-3-methyl-1-oxobutan-2-yl)carbamate) formation per pmol of enzyme.

Cytochrome P450 3A4, sequence (P08684 whole entry): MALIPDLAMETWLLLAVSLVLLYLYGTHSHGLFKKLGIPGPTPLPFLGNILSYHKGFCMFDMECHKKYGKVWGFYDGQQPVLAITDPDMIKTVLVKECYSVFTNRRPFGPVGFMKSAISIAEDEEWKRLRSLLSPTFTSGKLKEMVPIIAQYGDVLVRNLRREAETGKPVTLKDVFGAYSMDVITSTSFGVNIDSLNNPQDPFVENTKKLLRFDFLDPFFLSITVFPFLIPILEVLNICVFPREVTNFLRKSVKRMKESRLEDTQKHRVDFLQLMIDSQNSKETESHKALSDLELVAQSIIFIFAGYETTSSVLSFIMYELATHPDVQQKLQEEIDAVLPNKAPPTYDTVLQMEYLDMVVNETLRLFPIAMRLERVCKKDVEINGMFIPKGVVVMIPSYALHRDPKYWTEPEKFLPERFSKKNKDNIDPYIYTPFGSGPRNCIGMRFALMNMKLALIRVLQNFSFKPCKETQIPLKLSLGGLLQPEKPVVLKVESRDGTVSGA
Methionine aminopeptidase 2 (Homo sapiens), sequence (P50579 2-478 limits assumed): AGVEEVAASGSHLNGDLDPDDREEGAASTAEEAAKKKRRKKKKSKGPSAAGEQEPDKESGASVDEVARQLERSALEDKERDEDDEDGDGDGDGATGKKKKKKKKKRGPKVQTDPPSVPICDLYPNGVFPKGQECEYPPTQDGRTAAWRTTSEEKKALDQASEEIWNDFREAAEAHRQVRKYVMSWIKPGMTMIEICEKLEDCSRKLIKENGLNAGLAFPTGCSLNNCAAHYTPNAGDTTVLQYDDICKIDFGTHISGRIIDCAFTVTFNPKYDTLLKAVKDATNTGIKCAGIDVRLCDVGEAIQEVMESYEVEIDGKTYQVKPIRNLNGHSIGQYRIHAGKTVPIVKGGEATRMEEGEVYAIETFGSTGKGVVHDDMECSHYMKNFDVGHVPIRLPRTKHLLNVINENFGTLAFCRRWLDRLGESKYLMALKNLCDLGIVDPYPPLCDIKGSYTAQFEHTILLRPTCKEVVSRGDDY

A word on the Ki: it is the dissociation constant of the complex between target and ligand, obtained from inhibition or displacement. One may read the Tmax as the time from dosing to the highest level. For orientation: AUC(0-t) means the area under the concentration-time curve up to a stated or last time point. The AUC(0-inf) is the area under the concentration-time curve extrapolated to infinity. Usually CL/F stands for clearance divided by bioavailability, as obtained after extravascular dosing. Broadly, the Km is the concentration of substrate that gives half-maximal velocity. As a reminder, the Vmax is the rate approached at saturating substrate. `CO[C@@H]1[C@H](OC(=O)N[C@@H](C(N)=O)C(C)C)CC[C@]2(CO2)[C@H]1[C@@]1(C)O[C@@H]1CC=C(C)C` [PPI-2458] gave a Ki in series [1] of 58 µM. The Activity in [2] turned out to be 2.8%. Further, the time of peak concentration (Tmax) in series [3] is 36 min. The AUC(0-t) at 504 h in [4] was determined as 43.9 ng·h/mL. In [5], this compound yielded an area under the curve AUC(0-inf) of 44.1 ng·h/mL. The apparent clearance CL/F in series [6] is 5880 mL/min. The Drug metabolism entry in series [7], in series [8], in series [11] and in series [12] was “metabolite_detected” each time. The inhibition entry in [9] and in series [10] was “Active” in each case. The Km was 17 µM in series [13], 15 µM in series [14], 17 µM in [15] and 17 µM in series [16]. Moreover, the Vmax/Km in series [17] was 0.09 µL/min. In addition, the Vmax in series [18] amounted to 0.8 pmol/min; in series [19], 2.97 pmol/min.
